Measured values published in ChEMBL document CHEMBL1126139 (J Med Chem, 1992).

What was measured:
[1] = target: T1, Glycine receptor subunit alpha-1 (Rattus norvegicus, UniProt P07727); experiment: Inhibitory concentration required to inhibit [3H]strychnine binding to […] of rat spinal cord membranes.
T1 sequence (P07727 whole entry): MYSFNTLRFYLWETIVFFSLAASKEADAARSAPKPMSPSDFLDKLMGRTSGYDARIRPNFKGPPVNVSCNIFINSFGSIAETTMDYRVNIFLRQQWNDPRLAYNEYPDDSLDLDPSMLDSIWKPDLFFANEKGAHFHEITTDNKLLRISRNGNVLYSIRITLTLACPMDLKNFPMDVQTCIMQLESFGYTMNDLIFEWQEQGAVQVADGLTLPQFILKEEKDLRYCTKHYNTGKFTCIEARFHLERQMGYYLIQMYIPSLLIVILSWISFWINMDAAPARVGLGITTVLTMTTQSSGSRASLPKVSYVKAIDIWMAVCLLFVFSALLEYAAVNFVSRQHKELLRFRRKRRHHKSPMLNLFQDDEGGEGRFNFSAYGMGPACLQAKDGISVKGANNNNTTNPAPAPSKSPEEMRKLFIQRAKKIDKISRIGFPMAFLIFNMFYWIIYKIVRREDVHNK

[2] = target: T1, Glycine receptor subunit alpha-1; experiment: Inhibitory concentration required to inhibit [3H]strychnine binding to […]
Method in brief: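 [3H]Strychnine displacement; IC50 obtained by nonlinear curve fitting to a Langmuir isotherm.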

[3] = species on record: Mus musculus; experiment: Change in input resistance of cultured spinal cord neurons produced at a dose 1 mM; format: functional
[4] = species on record: Mus musculus; experiment: Change in input resistance of cultured spinal cord neurons produced at a dose 100 uM; format: functional
[5] = species on record: Mus musculus; experiment: Change in input resistance of cultured spinal cord neurons produced at a dose 1 mM+100 uM strychnine; format: functional
[6] = species on record: Mus musculus; experiment: Change in input resistance of cultured spinal cord neurons produced at a dose 100 uM tetrodotoxin; format: functional
[7] = species on record: Mus musculus; experiment: Change in input resistance of cultured spinal cord neurons produced at a dose 1 mM+100 uM tetrodotoxin; format: functional
[8] = species on record: Mus musculus; experiment: Change in input resistance of cultured spinal cord neurons produced at a dose 100 uM+100 uM tetrodotoxin; format: functional
[9] = Ability to displace [3H]strychnine-sensitive glycine receptor binding to rat spinal cord membranes; at 100 uM
[10] = species on record: Mus musculus; experiment: Change in input resistance of cultured spinal cord neurons produced at a dose 1 mM+100 uM bicuculline+3 uMtetrodotoxin; format: functional
[11] = species on record: Mus musculus; experiment: Change in input resistance of cultured spinal cord neurons produced at a dose 100 uM+100 uM bicuculline+3 uM tetrodotoxin; format: functional

NCCC(=O)O [BETA-ALANINE]
IC50 [1]: 11.6 µM

O=C(O)C1C=CCN1 (stereo not given)
IC50 [2]: 242 µM

O=C(O)C1=CCNC1
Activity [3]: 60.4%
IC50 [2]: 7.9 µM
Activity [4]: 22.7%
Activity [5]: 4.7%
Activity [6]: 5.1%
Activity [7]: 37.2%

C[C@H](N)C(=O)O [ALANINE]
IC50 [2]: 198 µM

O=C(O)C1CNC1
Activity [3]: 83.1%
Activity [8]: 10.7%
IC50 [2]: 23.7 µM
Activity [4]: 9.4%
Activity [5]: 37.7%
Activity [7]: 71.7%

O=C(O)C1CCN1 (stereo not given)
IC50 [2]: 399 µM

O=C(O)[C@@H]1CCCN1 (stereo in doubt; 8) [PROLINE]
IC50 [2]: 17.2 µM

O=C(O)c1cc[nH]c1
inhibition [9]: 46%

O=C(O)[C@@H]1CCCN1 (stereo in doubt) [PROLINE]
IC50 [2]: 414 µM

O=C(O)C1CCNCC1 [ISONIPECOTIC ACID]
Activity [3]: 73.6%
IC50 [2]: 94.1 µM
Activity [4]: 19.2%
Activity [10]: 0.1%
Activity [11]: 3%

C[C@@H](N)C(=O)O [D-ALANINE]
IC50 [1]: 90.9 µM
